Assay results taken from paper PMC3188443 (Biochemical pharmacology, 2010).
Ends that are not written are not given here.

Assays:
Stat3 [1] = target: T1, Stat3 (Mus musculus, UniProt P42227); assay: Surface Plasmon Resonance analysis of binding to immobilized His-tagged Stat3; design: species or system murine; settings: 0-5 μM peptide as analyte
Summary of the method: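 His-tagged Stat3 expressed in E. coli BL21(DE3), purified on a Ni-ion Sepharose column, and captured on a HisCap sensor chip by injecting 50 μg/ml protein. Analytes were unphosphorylated or phosphotyrosine gp-130 heptapeptides at 0-5 μM, passed over the chip. Running buffer was 1X PBS, 0.5% DMSO. Association and dissociation rate constants were fitted, and KD was taken as their ratio.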

Stat3 [2] = target: T1, Stat3; format: binding, murine; settings: 150 nM His-Stat3, unlabeled peptide
[3] = target: His-tagged murine Stat3 protein (murine) (UniProt P42227); assay: SPR
Sequence of His-tagged murine Stat3 protein (murine) (P42227 whole entry): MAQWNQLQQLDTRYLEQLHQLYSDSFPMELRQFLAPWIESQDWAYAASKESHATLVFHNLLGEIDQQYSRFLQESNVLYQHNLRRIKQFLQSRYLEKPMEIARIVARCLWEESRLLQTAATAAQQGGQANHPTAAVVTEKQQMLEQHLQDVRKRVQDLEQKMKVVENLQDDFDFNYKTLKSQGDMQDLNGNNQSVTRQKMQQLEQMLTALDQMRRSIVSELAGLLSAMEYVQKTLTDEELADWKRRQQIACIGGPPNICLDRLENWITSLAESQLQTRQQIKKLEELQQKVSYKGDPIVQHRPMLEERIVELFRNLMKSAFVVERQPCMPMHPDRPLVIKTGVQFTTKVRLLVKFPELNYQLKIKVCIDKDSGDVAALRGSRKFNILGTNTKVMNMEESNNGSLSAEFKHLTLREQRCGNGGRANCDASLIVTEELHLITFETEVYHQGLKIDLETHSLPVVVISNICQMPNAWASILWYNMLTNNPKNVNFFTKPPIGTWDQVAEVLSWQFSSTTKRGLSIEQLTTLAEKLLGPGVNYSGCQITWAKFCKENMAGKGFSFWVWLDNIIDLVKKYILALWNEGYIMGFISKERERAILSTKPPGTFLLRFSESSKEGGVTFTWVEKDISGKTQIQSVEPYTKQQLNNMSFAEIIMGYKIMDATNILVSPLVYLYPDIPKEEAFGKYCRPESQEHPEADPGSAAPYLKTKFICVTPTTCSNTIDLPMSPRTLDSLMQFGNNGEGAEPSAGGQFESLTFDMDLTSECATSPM

[4] = target: His-tagged murine Stat3 protein (murine) (UniProt P42227); assay: fluorescence polarisation

T1 sequence (P42227 whole entry): as above

Row | binding to Stat3 (SPR) (Stat3 [1]) | inhibition in the FP assay, in words (Stat3 [2]) | Kd [3] | IC50 [4] | Substance
1 | no significant binding | no evidence of inhibition |  |  | GYLPQTV-NH2
2 |  |  | 24 nM | 300 nM | GpYLPQTV-NH2, high affinity Stat3-binding phosphoTyr peptide derived from the IL-6R subunit gp-130
